According to ChEMBL document CHEMBL1629654, “Breakthrough Aspergillus fumigatus and Candida albicans double infection during caspofungin treatment: laboratory characteristics and implication for susceptibility testing” (2009):
In brackets after ≈: the same amount, converted by molar mass. Activity calls are given as the source filed them. The rule behind the calls is not given here. *1 amine or outer side, *2 acyl side, *3 side chain or, on linkers, in order; H or OH if unused. Where a SMILES comes first, the peptide text is derived from it. Bridges are numbered along the chain shown (N, C = ends). [ ]: non-standard residue; d: D form. The star is where a group is joined. pTerphenylCO(4''-OnC5H11) = CCCCCOc1ccc(-c2ccc(-c3ccc(C(=O)*)cc3)cc2)cc1; Orn(4R-OH,5R-OH) = O=C([C@H](C[C@@H](O)[C@@H](O)N[*:3])N[*:1])[*:2]; hTyr(3S-OH,4S-OH) = N[C@H](C(=O)O)[C@H](O)[C@@H](O)c1ccc(O)cc1; Pro(3S-OH,4S-Me) = C[C@H]1CN[C@H](C(=O)O)[C@H]1O; Hyp = O=C(O)[C@@H]1C[C@@H](O)CN1

Key:
Candida albicans [1] = assay: Antimicrobial activity against Candida albicans isolate C after 48 hrs by Etest; format: functional
Procedure, shortened: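 Etest on RPMI 1640 agar with 2% glucose, run per the manufacturer's instructions. Index and control clinical blood isolates were tested in parallel.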

Candida albicans [2] = assay: Antimicrobial activity against Candida albicans isolate R after 48 hrs by Etest; format: functional
Procedure, shortened: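 Etest on RPMI 1640 agar with 2% glucose, performed according to the manufacturer's recommendations.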

Candida albicans [3] = assay: Antimicrobial activity against Candida albicans isolate S at 5 ug/ml grown on RPMI 1640 medium after 24 hrs by disk diffusion method; format: functional
Procedure, shortened: (§1)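 Disk diffusion on 90-mm RPMI 1640 with 2% glucose agar or on Mueller-Hinton agar. Plates were swabbed in three directions with a yeast suspension of 1–5 × 10^6 cells/ml. Paper disks (6 mm) held 1, 5 or 25 µg drug. Zone diameters were read at 24 and 48 h; values are means of two experiments.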

Candida albicans [4] = assay: Antimicrobial activity against Candida albicans isolate R at 0.5 ug/ml after 48 hrs by agar dilution method; format: functional, organism-based
Procedure, shortened: (§2)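 Sabouraud agar wells contained caspofungin 0, 0.5, 1 or 2 µg/ml, or anidulafungin 0, 0.003, 0.125 or 0.5 µg/ml. Isolates were subcultured 2 days on CHROMagar. Suspensions of 1–5 × 10^6 CFU/ml in sterile water were diluted 1,500-fold, and 5 µl (about 3–15 cells) was spread per well. Growth was scored.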

Candida albicans [5] = assay: Antimicrobial activity against Candida albicans isolate R at 25 ug/ml grown on RPMI 1640 medium after 48 hrs by disk diffusion method; format: functional; procedure, shortened: as §1
Candida albicans [6] = assay: Antimicrobial activity against Candida albicans isolate S infected in NMRI mouse assessed as decrease in kidney bacterial burden at 12 mg/kg, ip measured on day 4; format: functional, organism-based; set-up: dose 12 mg/kg
Candida albicans [7] = assay: Antimicrobial activity against Candida albicans isolate R at 1 ug/ml grown on RPMI 1640 medium after 24 hrs by disk diffusion method; format: functional; procedure, shortened: as §1
Candida albicans [8] = assay: Antimicrobial activity against Candida albicans isolate C after 48 hrs by EUCAST microdilution method; format: functional
Procedure, shortened: (§3)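 EUCAST broth microdilution, plates read spectrophotometrically at 490 nm. MIC is the lowest dilution giving 50% growth inhibition. C. krusei […] control included in each run.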

Candida albicans [9] = assay: Antimicrobial activity against Candida albicans isolate C after 48 hrs by microdilution method; format: functional
Procedure, shortened: (§4)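 Broth microdilution in microtiter plates, read spectrophotometrically at 490 nm. MIC taken as the lowest drug dilution giving 50% growth inhibition. C. krusei […] run as control in each run. Read at 24 h and 48 h; trailing growth noted at 48 h.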

Candida albicans [10] = assay: Antimicrobial activity against Candida albicans isolate S at 25 ug/ml grown on Muller-Hinton agar medium after 48 hrs by disk diffusion method; format: functional; procedure, shortened: as §1
Candida albicans [11] = assay: Antimicrobial activity against Candida albicans isolate C after 24 hrs by microdilution method; format: functional; procedure, shortened: as §4
Candida albicans [12] = assay: Antimicrobial activity against Candida albicans isolate R after 48 hrs by EUCAST microdilution method; format: functional; procedure, shortened: as §3
Candida albicans [13] = assay: Antimicrobial activity against Candida albicans isolate S at 5 ug/ml grown on Muller-Hinton agar medium after 48 hrs by disk diffusion method; format: functional; procedure, shortened: as §1
Candida albicans [14] = assay: Antimicrobial activity against Candida albicans isolate R at 25 ug/ml grown on Muller-Hinton agar medium after 24 hrs by disk diffusion method; format: functional; procedure, shortened: as §1
Candida albicans [15] = assay: Antimicrobial activity against Candida albicans isolate R at 5 ug/ml grown on Muller-Hinton agar medium after 48 hrs by disk diffusion method; format: functional; procedure, shortened: as §1
Candida albicans [16] = assay: Antimicrobial activity against Candida albicans isolate R at 1 ug/ml grown on Muller-Hinton agar medium after 48 hrs by disk diffusion method; format: functional; procedure, shortened: as §1
Candida albicans [17] = assay: Antimicrobial activity against Candida albicans isolate S at 1 ug/ml grown on Muller-Hinton agar medium after 48 hrs by disk diffusion method; format: functional; procedure, shortened: as §1
Candida albicans [18] = assay: Antimicrobial activity against Candida albicans isolate S at 25 ug/ml grown on RPMI 1640 medium after 48 hrs by disk diffusion method; format: functional; procedure, shortened: as §1
Candida albicans [19] = assay: Antimicrobial activity against Candida albicans isolate S at 1 ug/ml grown on RPMI 1640 medium after 48 hrs by disk diffusion method; format: functional; procedure, shortened: as §1
Candida albicans [20] = assay: Antimicrobial activity against Candida albicans isolate R at 0.003 ug/ml after 48 hrs by agar dilution method; format: functional, organism-based; procedure, shortened: as §2
Candida albicans [21] = assay: Antimicrobial activity against Candida albicans isolate R at 5 ug/ml grown on RPMI 1640 medium after 48 hrs by disk diffusion method; format: functional; procedure, shortened: as §1
Candida albicans [22] = assay: Antimicrobial activity against Candida albicans isolate S at 1 ug/ml grown on RPMI 1640 medium after 24 hrs by disk diffusion method; format: functional; procedure, shortened: as §1
Candida albicans [23] = assay: Antimicrobial activity against Candida albicans isolate R infected in NMRI mouse assessed as decrease in kidney bacterial burden at 12 mg/kg, ip measured on day 4; format: functional, organism-based; set-up: dose 12 mg/kg
Procedure, shortened: (§5)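 NMRI mice (26–30 g), seven per group, were inoculated iv on day 0 with C. albicans (1 × 10^5 CFU). They received ip treatment on days 1–3 with anidulafungin 12 mg/kg or fluconazole 50 mg/kg; controls received saline. On day 4, kidneys were homogenised in saline and CFU counted by spot plating of 10-fold dilutions. Results are log10 CFU/ml; detection limit 50 CFU/ml; Mann-Whitney test.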

Candida albicans [24] = assay: Antimicrobial activity against Candida albicans isolate R at 1 ug/ml grown on Muller-Hinton agar medium after 24 hrs by disk diffusion method; format: functional; procedure, shortened: as §1
Candida albicans [25] = assay: Antimicrobial activity against Candida albicans isolate R at 25 ug/ml grown on RPMI 1640 medium after 24 hrs by disk diffusion method; format: functional; procedure, shortened: as §1
Candida albicans [26] = assay: Antimicrobial activity against Candida albicans isolate R after 48 hrs by microdilution method; format: functional; procedure, shortened: as §4
Candida albicans [27] = assay: Antimicrobial activity against Candida albicans isolate R at 1 ug/ml grown on RPMI 1640 medium after 48 hrs by disk diffusion method; format: functional; procedure, shortened: as §1
Candida albicans [28] = assay: Antimicrobial activity against Candida albicans isolate S at 25 ug/ml grown on Muller-Hinton agar medium after 24 hrs by disk diffusion method; format: functional; procedure, shortened: as §1
Candida albicans [29] = assay: Antimicrobial activity against Candida albicans isolate C at 0.003 ug/ml after 48 hrs by agar dilution method; format: functional, organism-based; procedure, shortened: as §2
Candida albicans [30] = assay: Antimicrobial activity against Candida albicans isolate C at 0.5 ug/ml after 48 hrs by agar dilution method; format: functional, organism-based; procedure, shortened: as §2
Candida albicans [31] = assay: Antimicrobial activity against Candida albicans isolate S at 1 ug/ml grown on Muller-Hinton agar medium after 24 hrs by disk diffusion method; format: functional; procedure, shortened: as §1
Candida albicans [32] = assay: Antimicrobial activity against Candida albicans isolate S at 25 ug/ml grown on RPMI 1640 medium after 24 hrs by disk diffusion method; format: functional; procedure, shortened: as §1
Candida albicans [33] = assay: Antimicrobial activity against Candida albicans isolate R at 5 ug/ml grown on RPMI 1640 medium after 24 hrs by disk diffusion method; format: functional; procedure, shortened: as §1
Candida albicans [34] = assay: Antimicrobial activity against Candida albicans isolate R at 25 ug/ml grown on Muller-Hinton agar medium after 48 hrs by disk diffusion method; format: functional; procedure, shortened: as §1
Candida albicans [35] = assay: Antimicrobial activity against Candida albicans isolate S at 5 ug/ml grown on RPMI 1640 medium after 48 hrs by disk diffusion method; format: functional; procedure, shortened: as §1
Candida albicans [36] = assay: Antimicrobial activity against Candida albicans isolate R at 5 ug/ml grown on Muller-Hinton agar medium after 24 hrs by disk diffusion method; format: functional; procedure, shortened: as §1
Candida albicans [37] = assay: Antimicrobial activity against Candida albicans isolate R after 24 hrs by microdilution method; format: functional; procedure, shortened: as §4
Candida albicans [38] = assay: Antimicrobial activity against Candida albicans isolate S at 5 ug/ml grown on Muller-Hinton agar medium after 24 hrs by disk diffusion method; format: functional; procedure, shortened: as §1
Candida albicans [39] = assay: Antimicrobial activity against Candida albicans isolate R infected in NMRI mouse assessed as decrease in kidney bacterial burden at 50 mg/kg, ip measured on day 4; format: functional, organism-based; set-up: dose 50 mg/kg; procedure, shortened: as §5
Candida albicans [40] = assay: Antimicrobial activity against Candida albicans isolate S infected in NMRI mouse assessed as decrease in kidney bacterial burden at 50 mg/kg, ip measured on day 4; format: functional, organism-based; set-up: dose 50 mg/kg

## C[C@@H]1[C@H](O)[C@@H](C)/C=C/C=C/C=C/C=C/C=C/C=C/C=C/[C@H](O[C@@H]2O[C@H](C)[C@@H](O)[C@H](N)[C@@H]2O)C[C@@H]2O[C@](O)(C[C@@H](O)C[C@@H](O)[C@H](O)CC[C@@H](O)C[C@@H](O)CC(=O)O[C@H]1C)C[C@H](O)[C@H]2C(=O)O [AMPHOTERICIN B]
Candida albicans [1]
  MIC: 0.125 µg/mL (≈ 0.135 µM)
Candida albicans [2]
  MIC: 0.25 µg/mL (≈ 0.271 µM)

## CCCCCOc1ccc(-c2ccc(-c3ccc(C(=O)N[C@H]4C[C@@H](O)[C@@H](O)NC(=O)[C@@H]5[C@@H](O)[C@@H](C)CN5C(=O)[C@H]([C@@H](C)O)NC(=O)[C@H]([C@H](O)[C@@H](O)c5ccc(O)cc5)NC(=O)[C@@H]5C[C@@H](O)CN5C(=O)[C@H]([C@@H](C)O)NC4=O)cc3)cc2)cc1 [ANIDULAFUNGIN] ({pTerphenylCO(4''-OnC5H11)}-[Orn(4R-OH,5R-OH)]T[Hyp][hTyr(3S-OH,4S-OH)]T[Pro(3S-OH,4S-Me)]; lactam 1-C)
Candida albicans [3]
  inhibition zone (IZ): 15.9 mm
Candida albicans [4]
  growth inhibition (GI): inactive
Candida albicans [5]
  inhibition zone (IZ): 7.1 mm
Candida albicans [6]
  Activity: Active
Candida albicans [7]
  inhibition zone (IZ): 8.5 mm
Candida albicans [8]
  MIC: ≤ 0.03 µg/mL
Candida albicans [9]
  MIC: ≤ 0.015 µg/mL
Candida albicans [10]
  inhibition zone (IZ): 13.1 mm
Candida albicans [11]
  MIC: 0.015 µg/mL (≈ 0.0132 µM)
Candida albicans [12]
  MIC: 0.06 µg/mL (≈ 0.0526 µM)
Candida albicans [13]
  inhibition zone (IZ): 14.6 mm
Candida albicans [14]
  inhibition zone (IZ): 6.8 mm
Candida albicans [15]
  inhibition zone (IZ): 9.9 mm
Candida albicans [16]
  inhibition zone (IZ): 6.8 mm
Candida albicans [17]
  inhibition zone (IZ): 13.9 mm
Candida albicans [18]
  inhibition zone (IZ): 13.8 mm
Candida albicans [19]
  inhibition zone (IZ): 13.2 mm
Candida albicans [1]
  MIC: ≤ 0.002 µg/mL
Candida albicans [20]
  growth inhibition (GI): inactive
Candida albicans [21]
  inhibition zone (IZ): 8.8 mm
Candida albicans [22]
  inhibition zone (IZ): 13.7 mm
Candida albicans [23]
  Activity: inactive
Candida albicans [24]
  inhibition zone (IZ): 6.7 mm
Candida albicans [25]
  inhibition zone (IZ): 7.7 mm
Candida albicans [26]
  MIC: 0.25 µg/mL (≈ 0.219 µM)
Candida albicans [27]
  inhibition zone (IZ): 7.8 mm
Candida albicans [28]
  inhibition zone (IZ): 12.8 mm
Candida albicans [29]
  growth inhibition (GI): inactive
Candida albicans [30]
  growth inhibition (GI): Active
Candida albicans [31]
  inhibition zone (IZ): 13.2 mm
Candida albicans [32]
  inhibition zone (IZ): 14.9 mm
Candida albicans [2]
  MIC: 0.5 µg/mL (≈ 0.438 µM)
Candida albicans [33]
  inhibition zone (IZ): 9.5 mm
Candida albicans [34]
  inhibition zone (IZ): 7 mm
Candida albicans [35]
  inhibition zone (IZ): 15.7 mm
Candida albicans [36]
  inhibition zone (IZ): 9.4 mm
Candida albicans [37]
  MIC: 0.5 µg/mL (≈ 0.438 µM)
Candida albicans [38]
  inhibition zone (IZ): 14.2 mm

## OC(Cn1cncn1)(Cn1cncn1)c1ccc(F)cc1F [FLUCONAZOLE]
Candida albicans [8]
  MIC: 0.125 µg/mL (≈ 0.408 µM)
Candida albicans [9]
  MIC: ≤ 0.25 µg/mL
Candida albicans [11]
  MIC: 0.25 µg/mL (≈ 0.816 µM)
Candida albicans [12]
  MIC: ≤ 0.125 µg/mL
Candida albicans [39]
  Activity: Active
Candida albicans [26]
  MIC: ≤ 0.125 µg/mL
Candida albicans [40]
  Activity: Active
Candida albicans [37]
  MIC: ≤ 0.125 µg/mL
